From ChEMBL document CHEMBL5329162, “The sulfonadyns: a class of aryl sulfonamides inhibiting dynamin I GTPase and clathrin mediated endocytosis are anti-seizure in animal models” (RSC Med Chem, 2023)
Active and inactive are the calls of the source.

Experiments:
[1] = (§1) Inhibition of phosphotidylserine liposome-stimulated sheep brain Dynamin 1 GTPase activity using GTP as substrate by malachite green assay; format: tissue-based, Ovis aries
Summary of the method: (§2)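 Native dynamin I from sheep brain (membrane extraction, GST-Amph2-SH3-sepharose affinity), stimulated by sonicated phosphatidylserine liposomes; GTP hydrolysis read as orthophosphate by malachite green. DMSO at most 3.3% final. […] 300 μM is the top concentration tested.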

Ovis aries [2] = species: Ovis aries; experiment: as §1; format: tissue-based; summary of the method: as §2
[3] = Inhibition of clathrin-mediated endocytosis in serum-starved human U2OS cells assessed as reduction in Tfn-A594 uptake pretreated for 30 mins followed by Tfn-A594 addition and measured after 8 mins; format: cell-based
Summary of the method: (§3)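 U2OS cells on fibronectin-coated plates, serum-starved 16 h, then compound (usually 6 concentrations, 1–300 μM) or vehicle for 30 min, then Tfn-A594 4 μg mL⁻¹ for 8 min at 37 °C. Surface Tfn acid-stripped (pH 2.8), PFA-fixed, DAPI-stained; automated imaging of integrated Tfn intensity per cell, as % of vehicle. DMSO at most 1%.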

Rattus norvegicus [4] = species: Rattus norvegicus; experiment: Inhibition of synaptic vesicle endocytosis in Sprague-Dawley rat cerebrum synaptosomes assessed as reduction in depolarisation-stimulated FM4-64 uptake preincubated for 30 mins followed by FM4-64 addition for 2 mins and further depolarised for 2 mins by fluorescent imaging analysis; format: functional, Synaptosome; conditions: for inhibition: Synaptosome, time 34.0 min
Summary of the method: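 Purified rat cerebrum synaptosomes (male, 6–8 weeks) attached to plates at 30 °C in Krebs buffer with 0.1 mM CaCl₂, pH 7.4. Compound or DMSO (1%) for 30 min, then 1 μM FM 4-64 for 2 min, then 80 mM KCl depolarisation for 2 min. Imaged ex 476–524/em 608–742 nm; intensity normalised to control uptake (1.0).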

[5] = Inhibition of clathrin-mediated endocytosis in human U2OS cells assessed as reduction in Tfn-A594 uptake pretreated for 30 mins; format: cell-based; summary of the method: as §3
Mus musculus [6] = experiment: Antiseizure activity against electrically stimulated seizure in C57BL/6 mouse model assessed as increase in current required to provoke seizures at 400 mg/kg, ip pretreated for 30 mins followed by electrical stimulation at 6 Hz; format: functional, organism-based
Summary of the method: (§4)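 Mouse 6 Hz corneal stimulation (0.2 ms rectangular pulse, 3 s, varying current). Given ip 30 min before stimulation; DMA 20%/Tween-80 5%/PEG300 75% vehicle for test doses (10, 30, 60 mg kg⁻¹), 0.9% saline for valproate (400 mg kg⁻¹). Seizure scored as stunned/fixed posture, rearing, forelimb clonus or twitching. EC50 current by up-and-down method, 2 mA steps; each mouse used once; Mann–Whitney U vs vehicle.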

Mus musculus [7] = experiment: Antiseizure activity against electrically stimulated seizure in C57BL/6 mouse model assessed as increase in seizures threshold at 30 to 60 mg/kg, ip pretreated for 30 mins followed by electrical stimulation at 6 Hz; format: functional, organism-based; conditions: dose 30-60 mg/kg; summary of the method: as §4
Rattus norvegicus [8] = species: Rattus norvegicus; experiment: Inhibition of exocytosis in Sprague-Dawley rat brain synaptosome assessed as effect on Ca2+ dependent glutamate release at 80 uM preincubated for 1 mins in presence of NADP followed by glutamate dehydrogenase addition and further stimulated with 4-aminopyridine for 4 mins by spectrofluorimeter; format: functional; conditions: time 5.0 min
Summary of the method: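 Synaptosomes (0.6 mg in 2 ml) in Krebs-like buffer, pH 7.4, 37 °C, containing 1.2 mM CaCl₂ or calcium-free with 1 mM EGTA. Started with 1 mM NADP; glutamate dehydrogenase 50 U added after 1 min; 4-aminopyridine stimulation after 4 min. Released glutamate followed as NADPH fluorescence (ex 340/em 460 nm).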

Ovis aries [9] = species: Ovis aries; experiment: Competitive inhibition of phosphotidylserine liposome-stimulated sheep brain Dynamin 1 GTPase activity using varying concentrations of Mg2+.GTP as substrate at 3 to 7 uM by Lineweaver-Burk plot analysis; format: tissue-based; conditions: dose 3-7 µM
Mus musculus [10] = experiment: Antiseizure activity against electrically stimulated seizure in C57BL/6 mouse model assessed as increase in seizures threshold at 10 mg/kg, ip pretreated for 30 mins followed by electrical stimulation at 6 Hz; format: functional, organism-based; summary of the method: as §4
Ovis aries [11] = species: Ovis aries; experiment: Inhibition of phosphotidylserine liposome-stimulated sheep brain Dynamin 1 GTPase activity using GTP as substrate at 300 uM by malachite green assay relative to control; format: tissue-based; summary of the method: as §2

Structure (SMILES)	IC50 [1] [µM]	other results
O=S(=O)(NCCNC/C=C/c1ccc(C(F)(F)F)cc1)c1cccc2cnccc12	12.4	
NCCNS(=O)(=O)c1cccc2cnccc12		inhibition (Ovis aries [2]): inactive
O=S(=O)(NCCNCCc1ccccc1)c1cccc2cnccc12	96.8	
O=S(=O)(NCCCNC/C=C/c1ccc(Br)cc1)c1cccc2cnccc12	7.1	
CN(C)c1cccc2c(S(=O)(=O)NCCNC/C=C/c3ccc(Br)cc3)cccc12	3.9	IC50 [3]: 29 µM; IC50 (Rattus norvegicus [4]): 127 µM
O=S(=O)(NCCNCCCc1ccccc1)c1cccc2cnccc12	30.1	
O=S(=O)(c1cccc2cnccc12)N1CCN(C/C=C/c2ccc(Br)cc2)CC1	58.2	
O=S(=O)(NCCNC/C=C/c1ccc(Br)cc1)c1cccc2cccnc12	9.5	
O=S(=O)(NCCNC/C=C/c1ccc(F)cc1)c1cccc2cnccc12	20.3	
O=S(=O)(NCCCCNC/C=C/c1ccc(Br)cc1)c1cccc2ccccc12	3	IC50 [3]: 11.3 µM; inhibition (Rattus norvegicus [4]): inactive
O=S(=O)(NCCCCNC/C=C/c1ccc(Br)cc1)c1cccc2cnccc12	8.1	
O=C(N/N=C/c1cc(O)c(O)cc1O)c1cc2ccccc2cc1O		IC50 [5]: 5.7 µM
Cc1ccc(/C=C/CNCCNS(=O)(=O)c2cccc3cnccc23)cc1	22.4	
O=S(=O)(NCCNC/C=C/c1ccccc1)c1cccc2cnccc12	38.2	
O=S(=O)(NCCNC/C=C/c1ccc(Br)cc1)c1cccc2ccccc12	4.4	IC50 [3]: 12.4 µM; inhibition (Rattus norvegicus [4]): inactive
CN(C/C=C/c1ccc(Br)cc1)CCNS(=O)(=O)c1cccc2ccccc12	10.5	
CN(C)c1cccc2c(S(=O)(=O)NCCCCCN)cccc12	45.1	IC50 [3]: 205 µM; IC50 (Rattus norvegicus [4]): > 300 µM
CCCC(CCC)C(=O)O		Activity (Mus musculus [6]): Active
O=S(=O)(NCCNC/C=C/c1ccc(Br)cc1)c1cccc2cnccc12	7	
O=S(=O)(NCCCCCCNC/C=C/c1ccc(Br)cc1)c1cccc2ccccc12	5.2	IC50 [3]: 27.1 µM; inhibition (Rattus norvegicus [4]): inactive
CC(C)(C)c1ccc(/C=C/CNCCNS(=O)(=O)c2cccc3cnccc23)cc1	6.6	
O=S(=O)(NCCNC/C=C/c1ccc(Br)cc1)c1ccc2ccccc2c1	3.6	IC50 [3]: 9.3 µM; inhibition (Rattus norvegicus [4]): inactive
O=S(=O)(NCCNC/C=C/c1ccc(Cl)cc1)c1cccc2cnccc12	9.2	
O=S(=O)(NCCCNC/C=C/c1ccc(Br)cc1)c1cccc2ccccc12	3.5	IC50 [3]: 27.3 µM; IC50 (Rattus norvegicus [4]): 12.3 µM; Activity (Mus musculus [7]): Active; inhibition (Rattus norvegicus [8]): inactive; inhibition (Ovis aries [9]): Active; Activity (Mus musculus [10]): inactive
O=S(=O)(NCCCCCCNC/C=C/c1ccc(Br)cc1)c1cccc2cnccc12	3.7	IC50 [3]: 15.9 µM; IC50 (Rattus norvegicus [4]): 265 µM; inhibition (Ovis aries [9]): Active
O=C(/C=C/c1ccc(Br)cc1)NCCNS(=O)(=O)c1cccc2cnccc12	> 300	inhibition (Ovis aries [11]): < 50%
CN(C/C=C/c1ccc(Br)cc1)CCN(C)S(=O)(=O)c1cccc2ccccc12	8.7	
CN(C)c1ccc(/C=C/CNCCNS(=O)(=O)c2cccc3cnccc23)cc1	19.9	
